# SENP8 block-1 = blocks the human protease SENP8; Q96LD8; purified SENP8, Z-RLRGG-aminoluciferin cleavage, luminescence; inhibition, % at 10 µM; 330,000 compounds, 1.2% hits; in the data active = inhibition above about 50%
# Target sequence (Q96LD8 whole entry, looked up): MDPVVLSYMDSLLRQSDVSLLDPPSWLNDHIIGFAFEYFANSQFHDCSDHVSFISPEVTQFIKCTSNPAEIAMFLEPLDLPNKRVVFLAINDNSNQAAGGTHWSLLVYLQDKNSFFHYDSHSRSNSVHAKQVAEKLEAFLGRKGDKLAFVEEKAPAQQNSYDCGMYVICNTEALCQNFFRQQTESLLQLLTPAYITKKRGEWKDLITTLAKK
# SENP8 block-2 = SENP8 (human) protease inhibition. 360,000 compounds, 0.64% hits. recombinant SENP8, Nedd8 substrate fluorescence. inhibition, % at 20 µM. Q96LD8; in the data active = inhibition mostly above about 40%, no sharp cut-off; inactive = mostly below about 27%
# SENP6 block = inhibitors of human SENP6 protease | Recombinant SENP6 catalytic domain, aminoluciferin luminescence | inhibition, % at 10 µM | 330,000 compounds, 1.8% hits | AID 2599;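 active = inhibition above about 50% at the single tested dose, limit read from the data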
# SENP7 block = inhibitors of human SENP7 protease | recombinant SENP7, Z-RLRGG-aminoluciferin luminescence, 40 min | inhibition, % at 5 µM | 330,000 compounds, 1.5% hits;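 active = inhibition above about 50% at the single test dose, limit read from the data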
# Target sequence (Q9BQF6 706-1050 limits assumed): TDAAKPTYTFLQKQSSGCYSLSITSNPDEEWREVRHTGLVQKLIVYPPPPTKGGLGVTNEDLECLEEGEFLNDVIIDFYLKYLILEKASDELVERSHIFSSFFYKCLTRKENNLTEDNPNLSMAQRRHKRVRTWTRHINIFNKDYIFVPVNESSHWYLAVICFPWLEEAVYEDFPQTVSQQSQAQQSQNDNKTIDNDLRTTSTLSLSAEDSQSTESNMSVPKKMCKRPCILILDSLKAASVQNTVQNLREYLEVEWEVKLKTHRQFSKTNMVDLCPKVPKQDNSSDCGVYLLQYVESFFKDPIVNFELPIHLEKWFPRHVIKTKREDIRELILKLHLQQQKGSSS
# Platelet DG rel = modulates dense granule release in human platelets; human platelet-rich plasma, SFLLRN dense granule ATP release, luminescence; inhibition, %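 (compounds screened at 7.5 µM in platelet-rich plasma)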; 300,000 compounds, 0.22% hits; AID 1663;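 active = mean replicate score, as percent of positive control, at or above 50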
# SENP1 inh = blocks the human SENP1 SUMO protease catalytic domain. recombinant SENP1 catalytic domain, CyPet-SUMO1-YPet FRET cleavage. 360,000 compounds, 0.21% hits. inhibition, % at 10 µM;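 active = inhibition at least 30% at 10 µM, raw YFP signal under a set limit, fluorescence ratio 0.5 to 1.5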
#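 system = hSENP1 catalytic domain, recombinant | reagent = SFCypet-SUMO1-SFYpet substrate at 25 nM | doses = one dose per compound, 10 µM, 0.5% DMSO | incubation = enzyme reaction for 50 min at room temperature, dark | measured by = FRET, CFP and YFP emission | controls = no-enzyme low, enzyme-DMSO high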
# SENP8 conf-1 = human SENP8 inhibition, confirmed; 6,200 compounds, 40% hits; Recombinant SENP8, Z-RLRGG-aminoluciferin luminescence, 60 min; inhibition, % at 12.5 µM; shares compounds with SENP7 block; AID 488912;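 active = mean inhibition across replicates above about 50%, limit read from the data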
# SENP6 conf = human SENP6 inhibition, confirmed | shares compounds with SENP7 block | recombinant SENP6, Z-RLRGG-aminoluciferin luminescence | inhibition, % at 12.5 µM | 6,200 compounds, 58% hits
# SENP7 confirm = human SENP7 inhibition, confirmed; shares compounds with SENP7 block; recombinant SENP7, Z-RLRGG-aminoluciferin luminescence, 40 min; inhibition, % at 12.5 µM; 6,200 compounds, 69% hits
# Casp3 select = inhibits human caspase-3 in SENP selectivity test; AID 488918; inhibition, % at 12.5 µM; purified caspase-3, Z-DEVD-aminoluciferin luminescence, 60 min; 6,200 compounds, 60% hits; shares compounds with SENP7 block;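 active = mean inhibition above about 50%, limit read from the data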
# Luc interf = counter-screen for SENP inhibitors: luminescence interference; AID 488919; Pre-incubated SENP8/Z-RLRGG-aminoluciferin, luciferase luminescence interference; inhibition, % at 12.5 µM; 6,200 compounds, 39% hits; shares compounds with SENP7 block;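 active = mean inhibition above about 50% when retested at one dose, limit read from the data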
# SENP8 conf-2 = SENP8 (human) inhibition, single concentration confirmation. purified SENP8, Nedd8-AMC/pro-Nedd8 cleavage fluorescence, 30 min. shares compounds with SENP8 block-2. inhibition, % at 25 µM. 1,400 compounds, 15% hits; in the data active = inhibition mostly above about 39%, no sharp cut-off; inactive = mostly below about 34%
# Hits are given with their value; n = inactive; x = no result shown. A selection: hits, their analogues and other compounds. The true share with any hit is near 2.6%.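 Rule for the calls, unless noted: active = mean inhibition above about 50% in the one-dose retest (limit read from the data); inactive = the rest.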
SMILES,SENP8 block-1,SENP8 block-2,SENP6 block,SENP7 block,Platelet DG rel,SENP1 inh,SENP8 conf-1,SENP6 conf,SENP7 confirm,Casp3 select,Luc interf,others
COc1ccccc1N1C(=O)Cc2ccccc2C1=O,n,90,69,n,n,n,n,63,n,n,n,SENP8 conf-2=55
Cc1ccc2c(c1)N=C(c1ccc(F)cc1)CO2,95.0,n,97.8,97.4,x,n,n,97.0,102.2,90.6,n,
C=CCn1c(SC(C)C(=O)NCCC2=CCCCC2)nc2ccccc2c1=O (stereo not given),n,n,n,n,n,n,x,x,x,x,x,
COc1ccc(C(=O)O/N=C(\N)c2ccncc2)cc1OC,n,n,n,n,n,n,x,x,x,x,x,
Cn1nc(C(C)(C)C)cc1C(=O)Nc1nc2c(s1)C(=O)CC(C)(C)C2,n,n,n,n,n,n,x,x,x,x,x,
O=C(Nc1cc(Cl)ccc1Cl)c1noc2c1CCCC2,n,n,n,n,n,n,x,x,x,x,x,
COc1cc(O)c(CC=C(C)C)c(O)c1C(=O)CCc1ccc(O)cc1,70,54,77,n,n,n,n,77,83,n,n,SENP8 conf-2=n
CCOC(=O)c1ccccc1NC(=O)CSc1nnc(C)c(=O)[nH]1,n,n,n,n,n,n,x,x,x,x,x,
COc1ccc(/C=N/NC(=O)c2nn(-c3ccccc3)c(=O)c3c(N)scc23)cc1,n,74,52,n,n,n,n,68,n,61,n,SENP8 conf-2=83
COc1ccc(NC(=S)NCc2cccn2C)cc1,n,n,n,n,n,n,x,x,x,x,x,
CC(C)CC(=O)Nc1ccccc1N1CCCC1,n,n,n,n,n,n,x,x,x,x,x,
CCOC(=O)c1ccc(-c2ccc(CO)o2)cc1,n,n,65.4,55.5,n,n,59.5,57.2,86.2,72.8,63.8,
COc1ccc(/C=N/NC(=O)c2nn(-c3ccc(Cl)cc3)c(=O)c3c(N)scc23)cc1,n,49,61,n,n,n,n,n,n,n,n,SENP8 conf-2=61
COc1ccc(/C=C/C=C2\N=C(SC)SC2=O)cc1,84.2,n,86.2,90.7,n,n,n,n,n,n,n,
COc1cc(/C=N/N(C)C)ccc1OC(=O)c1ccco1,n,n,n,n,n,n,x,x,x,x,x,
COc1ccc(S(=O)(=O)Oc2ccc3cccc(N)c3c2)cc1,84,56,86,n,n,n,n,n,n,n,n,SENP8 conf-2=n
Cc1cc(C(=O)Nc2ccc(S(=O)(=O)N3CCCC3)cc2)no1,n,n,n,n,n,n,x,x,x,x,x,
COc1ccccc1NC(=O)c1nc[nH]c1C(=O)Nc1ccccc1OC,n,n,n,n,n,n,x,x,x,x,x,
O=C(Nc1ccc(N2CCCCC2)cc1)c1ccc(F)cc1F,77,n,88,80,n,n,n,77,88,84,n,
CCn1c(=O)c(C(=O)CN2CCN(S(=O)(=O)c3cc(C)ccc3C)CC2)c(N)n(Cc2ccccc2)c1=O,n,n,n,n,n,n,x,x,x,x,x,
c1ccc(Cc2ccc(OCCn3cncn3)cc2)cc1,n,n,n,n,n,n,x,x,x,x,x,
COC(=O)N/N=C/C1=CCC2CC1C2(C)C (stereo not given),n,n,n,n,n,n,x,x,x,x,x,
COc1ccc(NC(=S)Nc2ccc3nsnc3c2)cc1,95,52,96,89,n,n,n,90,84,n,n,SENP8 conf-2=71
CCC1(c2ccc(F)cc2)NC(=O)N(CC(=O)N2CCc3ccccc32)C1=O (stereo not given),n,n,n,n,x,n,x,x,x,x,x,
Nc1ccccc1C(=O)/C=C/c1ccc2c(c1)OCO2,66,n,84,94,n,n,90,81,93,55,73,
SMILES,SENP8 block-1,SENP8 block-2,SENP6 block,SENP7 block,Platelet DG rel,SENP1 inh,SENP8 conf-1,SENP6 conf,SENP7 confirm,Casp3 select,Luc interf,others
COc1ccccc1N(Cc1ccccc1)S(=O)(=O)c1cccc(C(=O)NC2CC(C)(C)NC(C)(C)C2)c1,n,n,n,n,n,n,x,x,x,x,x,
Cn1cccc1C(=O)OCC(=O)Nc1ccc2c(c1)OCO2,n,n,n,n,n,n,x,x,x,x,x,
c1ccc(Cn2nc(-c3ccccc3)nc2-c2ccccc2)cc1,n,n,61.9,n,n,n,n,n,73.5,n,n,
CCN(CC)C(=O)CCNS(=O)(=O)c1ccc(C)cc1,n,n,n,n,n,n,x,x,x,x,x,
Cc1nccn1CC1CCc2c(c3ccccc3n2C)C1=O (stereo not given),n,n,n,n,n,n,x,x,x,x,x,
Nc1ccc(N2CCOCC2)c2nonc12,n,69,60,n,n,n,n,n,n,n,n,SENP8 conf-2=78
O=[N+]([O-])c1ccccc1N/N=C\c1ccccc1Cl,84,n,91,97,n,n,n,n,n,56,n,
COC(=O)c1ccc(NC(=O)C(=O)c2cccn2C)cc1,93,30,95,95,73,n,94,97,102,97,80,SENP8 conf-2=n
O=C1Cc2ccccc2C(=O)N1CCc1ccccc1,95,98,97,87,n,n,86,96,86,96,n,SENP8 conf-2=88
Cc1ccc(S(=O)(=O)C2(C(=O)Nc3nccs3)CC2)cc1,n,n,n,n,x,n,x,x,x,x,x,
CCCc1cc(C(=O)Nc2ccccc2SC)no1,n,n,n,n,n,n,x,x,x,x,x,
CCOC(=O)C1=C(C)OC2(O)c3ccccc3C(=O)C12O (stereo not given),64,96,69,n,n,n,n,88,82,n,n,SENP8 conf-2=99
O=C(/C=C/c1ccc(Cl)cc1)NC(=S)Nc1ccc(C(=O)O)cc1,n,n,n,n,n,n,x,x,x,x,x,
O=C(Nc1ccc(F)cc1F)c1noc2c1CCC2,n,n,n,53.0,n,n,n,n,76.7,69.1,n,
O=C1Nc2ccccc2SC1c1ccccc1 (stereo not given),x,n,x,x,n,n,x,x,x,x,x,
O=C(CCSCc1ccc(Cl)cc1)NCc1ccco1,n,n,n,n,n,n,x,x,x,x,x,
N#CCCN(C(=O)COC(=O)C1CCN(S(=O)(=O)c2ccc3c(c2)OCCO3)CC1)c1ccccc1,n,n,n,n,n,n,x,x,x,x,x,

# Bioassay records: PubChem BioAssay, several laboratories
